According to ChEMBL document CHEMBL1687824, “Overexpression of patA and patB, which encode ABC transporters, is associated with fluoroquinolone resistance in clinical isolates of Streptococcus pneumoniae” (2011):
In brackets after ≈: the same amount, converted by molar mass.

Legend:
[1] = test system: Streptococcus pneumoniae; assay: Antibacterial activity against dye-resistant Streptococcus pneumoniae by standardized agar doubling dilution method in presence of 50 uM sodium orthovanadate efflux pump inhibitor; assay type: functional
Summary of the method: (§1)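 MIC by agar doubling dilution following BSAC guidelines. Strains grown in brain heart infusion broth 24 h at 37°C in 5% CO2. Where an efflux pump inhibitor applies, MIC redetermined with reserpine at 20 μg/ml or sodium orthovanadate at 50 μM. Synergy taken as a fall in MIC of ≥2 dilutions with inhibitor present. Dye resistance defined relative to R6 (both dyes ≥2 dilutions higher).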

[2] = test system: Streptococcus pneumoniae; assay: Antibacterial activity against fluoroquinolone, dye-resistant Streptococcus pneumoniae M42 overexpressing patA, patB by standardized agar doubling dilution method in presence of 20 ug/ml reserpine efflux pump inhibitor; assay type: functional; summary of the method: as §1
[3] = test system: Streptococcus pneumoniae; assay: Antibacterial activity against Streptococcus pneumoniae M46A overexpressing patA, patB and inactivated patA with single mutation by standardized agar doubling dilution method in presence of 20 ug/ml reserpine efflux pump inhibitor; assay type: functional
Summary of the method: (§2)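 MICs were determined by BSAC agar doubling dilution in the presence of reserpine at 20 μg/ml. Strains were grown in BHI broth for 24 h at 37°C in 5% CO2, with R6 as control. Synergy was defined as an MIC drop of ≥2 dilutions with the inhibitor.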

[4] = test system: Streptococcus pneumoniae; assay: Antibacterial activity against Streptococcus pneumoniae M50A overexpressing patA, patB and inactivated patA with single mutation by standardized agar doubling dilution method in presence of 20 ug/ml reserpine efflux pump inhibitor; assay type: functional; summary of the method: as §2
[5] = test system: Streptococcus pneumoniae; assay: Antibacterial activity against wild type Streptococcus pneumoniae M3 NCTC 7466 type 2 by standardized agar doubling dilution method in presence of 50 uM sodium orthovanadate efflux pump inhibitor; assay type: functional
Summary of the method: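 MIC by agar doubling dilution per BSAC guidelines; strains pregrown in brain heart infusion broth 24 h, 37°C, 5% CO2. MICs measured alone and with efflux pump inhibitors reserpine (20 μg/ml) or sodium orthovanadate (50 μM); synergy defined as ≥2-dilution MIC reduction in presence of inhibitor.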

[6] = test system: Streptococcus pneumoniae; assay: Antibacterial activity against fluoroquinolone-resistant Streptococcus pneumoniae M98 FQ-R overexpressing patA, patB by standardized agar doubling dilution method; assay type: functional
Summary of the method: (§3)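 Clinical S. pneumoniae isolates grown in BHI broth 24 h at 37°C in 5% CO2. MICs by agar doubling dilution per BSAC guidelines, alone or with efflux inhibitor reserpine (20 μg/ml) or sodium orthovanadate (50 μM). Synergy defined as ≥2-dilution MIC reduction in presence of inhibitor.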

[7] = test system: Streptococcus pneumoniae; assay: Antibacterial activity against dye-resistant Streptococcus pneumoniae by standardized agar doubling dilution method in presence of 20 ug/ml reserpine efflux pump inhibitor; assay type: functional; summary of the method: as §1
[8] = test system: Streptococcus pneumoniae; assay: Antibacterial activity against Streptococcus pneumoniae M319 overexpressing patA, patB and inactivated patB with single mutation by standardized agar doubling dilution method in presence of 50 uM sodium orthovanadate efflux pump inhibitor; assay type: functional
Summary of the method: (§4)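 MICs were determined by BSAC agar doubling dilution in the presence of sodium orthovanadate at 50 μM. Cultures were grown in BHI broth for 24 h at 37°C in 5% CO2, with R6 as control. Synergy was defined as an MIC reduction of ≥2 dilutions with the inhibitor present.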

[9] = test system: Streptococcus pneumoniae; assay: Antibacterial activity against fluoroquinolone, dye-resistant Streptococcus pneumoniae M74 overexpressing patA, patB by standardized agar doubling dilution method in presence of 50 uM sodium orthovanadate efflux pump inhibitor; assay type: functional; summary of the method: as §1
[10] = test system: Streptococcus pneumoniae; assay: Antibacterial activity against fluoroquinolone, dye-resistant Streptococcus pneumoniae M87 overexpressing patA, patB by standardized agar doubling dilution method in presence of 20 ug/ml reserpine efflux pump inhibitor; assay type: functional; summary of the method: as §1
[11] = test system: Streptococcus pneumoniae; assay: Antibacterial activity against fluoroquinolone-resistant Streptococcus pneumoniae M79 FQ-R overexpressing patA, patB by standardized agar doubling dilution method in presence of 50 uM sodium orthovanadate efflux pump inhibitor; assay type: functional; summary of the method: as §3
[12] = test system: Streptococcus pneumoniae; assay: Antibacterial activity against fluoroquinolone, dye-resistant Streptococcus pneumoniae M42 overexpressing patA, patB by standardized agar doubling dilution method in presence of 50 uM sodium orthovanadate efflux pump inhibitor; assay type: functional; summary of the method: as §1
[13] = test system: Streptococcus pneumoniae; assay: Antibacterial activity against Streptococcus pneumoniae M318 overexpressing patA, patB and inactivated patA with single mutation by standardized agar doubling dilution method in presence of 20 ug/ml reserpine efflux pump inhibitor; assay type: functional; summary of the method: as §2
[14] = test system: Streptococcus pneumoniae; assay: Antibacterial activity against Streptococcus pneumoniae M55B overexpressing patA, patB and inactivated patB with single mutation by standardized agar doubling dilution method in presence of 20 ug/ml reserpine efflux pump inhibitor; assay type: functional; summary of the method: as §2
[15] = test system: Streptococcus pneumoniae; assay: Antibacterial activity against Streptococcus pneumoniae M311B overexpressing patA, patB and inactivated patB with single mutation by standardized agar doubling dilution method in presence of 20 ug/ml reserpine efflux pump inhibitor; assay type: functional
Summary of the method: (§5)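 MICs determined by BSAC standardized agar doubling dilution. Strains were grown in brain heart infusion broth for 24 h at 37°C in 5% CO2. Inhibitor arms had reserpine at 20 μg/ml or sodium orthovanadate at 50 μM in the agar. Mutants were made by transforming magellan2 insertion amplimers into clinical isolates and selecting on spectinomycin 100 mg/liter, with a no-DNA spontaneous-mutation control.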

[16] = test system: Streptococcus pneumoniae; assay: Antibacterial activity against fluoroquinolone, dye-susceptible Streptococcus pneumoniae by standardized agar doubling dilution method in presence of 50 uM sodium orthovanadate efflux pump inhibitor; assay type: functional; summary of the method: as §1
[17] = test system: Streptococcus pneumoniae; assay: Antibacterial activity against Streptococcus pneumoniae M318 overexpressing patA, patB and inactivated patA with single mutation by standardized agar doubling dilution method in presence of 50 uM sodium orthovanadate efflux pump inhibitor; assay type: functional; summary of the method: as §4
[18] = test system: Streptococcus pneumoniae; assay: Antibacterial activity against fluoroquinolone, dye-resistant Streptococcus pneumoniae M296 overexpressing patA, patB by standardized agar doubling dilution method; assay type: functional; summary of the method: as §1
[19] = test system: Streptococcus pneumoniae; assay: Antibacterial activity against Streptococcus pneumoniae M315 overexpressing patA, patB and inactivated patA with single mutation by standardized agar doubling dilution method in presence of 20 ug/ml reserpine efflux pump inhibitor; assay type: functional; summary of the method: as §5
[20] = test system: Streptococcus pneumoniae; assay: Antibacterial activity against Streptococcus pneumoniae M315 overexpressing patA, patB and inactivated patA with single mutation by standardized agar doubling dilution method in presence of 50 uM sodium orthovanadate efflux pump inhibitor; assay type: functional; summary of the method: as §4
[21] = test system: Streptococcus pneumoniae; assay: Antibacterial activity against fluoroquinolone, dye-resistant Streptococcus pneumoniae M50 overexpressing patA, patB by standardized agar doubling dilution method in presence of 20 ug/ml reserpine efflux pump inhibitor; assay type: functional; summary of the method: as §1
[22] = test system: Streptococcus pneumoniae; assay: Antibacterial activity against fluoroquinolone-resistant Streptococcus pneumoniae M83 FQ-R overexpressing patA, patB by standardized agar doubling dilution method in presence of 20 ug/ml reserpine efflux pump inhibitor; assay type: functional; summary of the method: as §3
[23] = test system: Streptococcus pneumoniae; assay: Antibacterial activity against Streptococcus pneumoniae M87B overexpressing patA, patB and inactivated patB with single mutation by standardized agar doubling dilution method in presence of 50 uM sodium orthovanadate efflux pump inhibitor; assay type: functional; summary of the method: as §4
[24] = test system: Streptococcus pneumoniae; assay: Antibacterial activity against Streptococcus pneumoniae M45A overexpressing patA, patB and inactivated patA with single mutation by standardized agar doubling dilution method in presence of 20 ug/ml reserpine efflux pump inhibitor; assay type: functional; summary of the method: as §2
[25] = test system: Streptococcus pneumoniae; assay: Antibacterial activity against fluoroquinolone-resistant Streptococcus pneumoniae M83 FQ-R overexpressing patA, patB by standardized agar doubling dilution method; assay type: functional; summary of the method: as §3
[26] = test system: Streptococcus pneumoniae; assay: Antibacterial activity against Streptococcus pneumoniae M298 overexpressing patA, patB and inactivated patA with single mutation by standardized agar doubling dilution method in presence of 20 ug/ml reserpine efflux pump inhibitor
[27] = test system: Streptococcus pneumoniae; assay: Antibacterial activity against Streptococcus pneumoniae M301 overexpressing patA, patB and inactivated patA with single mutation by standardized agar doubling dilution method; assay type: functional; summary of the method: as §5

Row | Compound | MIC90 [1] [µg/mL] | MIC [2] [µg/mL] | MIC [3] [µg/mL] | MIC [4] [µg/mL] | MIC [5] [µg/mL] | MIC [6] [µg/mL] | MIC90 [7] [µg/mL] | MIC [8] [µg/mL] | MIC [9] [µg/mL] | MIC [10] [µg/mL] | MIC [11] [µg/mL] | MIC [12] [µg/mL] | MIC [13] [µg/mL] | MIC [14] [µg/mL] | MIC [15] [µg/mL] | MIC90 [16] [µg/mL] | MIC [17] [µg/mL] | MIC [18] [µg/mL] | MIC [19] [µg/mL] | MIC [20] [µg/mL] | also measured
1 | CC[n+]1c(-c2ccccc2)c2cc(N)ccc2c2ccc(N)cc21.[Br-] [HOMIDIUM BROMIDE] | 1 | 0.5 | 0.5 | 0.5 | 0.3 | 4 | 0.5 | 0.5 | 1 | 0.5 | 0.5 | 1 | 0.5 | 0.5 | 0.5 | 0.25 | 0.5 | 8 | 0.12 | 0.25 | MIC [1]: 1 µg/mL; MIC [7]: 0.5 µg/mL; MIC [21]: 0.5 µg/mL; MIC [22]: 4 µg/mL; MIC [23]: 0.5 µg/mL; MIC [24]: 0.5 µg/mL; MIC [25]: 8 µg/mL; MIC [26]: 0.5 µg/mL; MIC [27]: 0.5 µg/mL
2 | O=C(O)c1cn(C2CC2)c2cc(N3CCNCC3)c(F)cc2c1=O [CIPROFLOXACIN] | 0.5 | 32 | 0.12 | 4 | 1 | 32 (≈ 96.6 µM) | 0.5 | 16 | 64 | 8 | 16 | 16 | 16 | 2 | 4 | 0.5 | 16 | 2 (≈ 6.04 µM) | 1 | 0.12 | MIC [21]: 32 µg/mL; MIC [22]: 64 µg/mL; MIC [23]: 8 µg/mL; MIC [24]: 1 µg/mL; MIC [25]: 64 µg/mL (≈ 193 µM); MIC [26]: 8 µg/mL; MIC [27]: 8 µg/mL (≈ 24.1 µM)
